According to publication PMC9590589 (RSC Advances, 2022):
pIC50: −log10 of the molar value.

Assays:
Type in all cases: cell-based
MDA-MB231 (breast) cells = experiment: MTT cytotoxicity assay, MDA-MB231; conditions: Homo sapiens, MDA-MB-231, 24 h, read-out: Cytotoxic activity, IC50, MDA-MB231
Summary of the method: (§1)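 Cells grown in DMEM/F12 with 10% FBS, penicillin (100 U mL−1) and streptomycin (100 μg mL−1) at 37 °C, 5% CO2, and passaged twice weekly by trypsinization. Seeded at 5 × 10^3 cells per well for 24 h, then exposed to a range of test compound concentrations for 24 h. MTT (5 mg mL−1 stock) added for 2 h, supernatant removed, formazan dissolved in DMSO, absorbance read at 540 nm, and IC50 calculated. Controls: doxorubicin (positive) and 0.75% DMSO (negative).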

[1] = MTT cytotoxicity assay, NHDF; conditions: human, normal human dermal fibroblasts (NHDF)
Summary of the method: as §1

[2] = test system: Huh-7 (hepatocellular carcinoma) cells; experiment: MTT cytotoxicity assay, Huh-7; conditions: Homo sapiens, Huh-7, 24 h, read-out: Cytotoxic activity, IC50, Huh-7
Summary of the method: as §1

[3] = test system: KKU-100 (cholangiocarcinoma) cells; experiment: MTT cytotoxicity assay, KKU-100; conditions: Homo sapiens, KKU100, 24 h, read-out: Cytotoxic activity, IC50, KKU-100
Summary of the method: as §1

[4] = test system: MDA-MB231, Huh-7, KKU-100 and normal human dermal fibroblast (NHDF) cell lines; experiment: MTT cytotoxicity assay, all cell lines; conditions: 24 h, read-out: IC50 values against all the cell lines
Summary of the method: as §1

| SMILES | pIC50 (MDA-MB231 (breast) cells) | IC50 at 24 h [1] | pIC50 [2] | pIC50 [3] | pIC50 [4] |
| --- | --- | --- | --- | --- | --- |
| CC(C)=CCOc1ccc(-c2coc3cc(OCC=C(C)C)cc(O)c3c2=O)cc1 [Compound 9, 7,4′-di-O-prenylgenistein] | < 4.00 | > 100 µM | < 4.00 | < 4.00 | < 4.00 |
| COc1cccc2c1C(=O)c1c(O)c3c(c(O)c1C2=O)C[C@@](O)(C(=O)CO)C[C@@H]3O[C@H]1C[C@H](N)[C@H](O)[C@H](C)O1 [Doxorubicin, reference compound] |  | 5 µM |  | 5.72 |  |
